{
  "source": "the M2OR odorant receptor database",
  "data": [
    {"biological_target": "T1, UniProt Q3U0P3", "T1 sequence (whole entry)": "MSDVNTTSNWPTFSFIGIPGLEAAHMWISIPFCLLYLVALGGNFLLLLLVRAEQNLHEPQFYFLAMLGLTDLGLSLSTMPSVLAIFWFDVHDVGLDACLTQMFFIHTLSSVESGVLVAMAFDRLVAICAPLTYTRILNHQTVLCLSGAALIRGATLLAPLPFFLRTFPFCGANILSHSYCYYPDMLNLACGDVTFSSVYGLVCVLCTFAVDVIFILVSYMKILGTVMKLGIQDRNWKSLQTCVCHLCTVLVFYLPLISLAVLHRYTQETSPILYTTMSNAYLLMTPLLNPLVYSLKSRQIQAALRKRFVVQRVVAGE", "conditions": "stereoisomer not certain", "method_in_brief": "(§1)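 Assay methods differ from source to source, frequently being transient luciferase assays in mammalian cell lines. For each receptor–molecule pair, the label responsive (active) applies when the original authors judged the measured signal statistically different from baseline, and non-responsive (inactive) applies otherwise.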", "values": [
      {"smiles": "CC(C)=CCCC(C)=CCOC(=O)C(C)C", "odorant receptor agonist call": "inactive"},
      {"smiles": "OCCc1ccccc1", "odorant receptor agonist call": "inactive"},
      {"smiles": "CC(C)CCN", "odorant receptor agonist call": "inactive"},
      {"smiles": "CC1CCC(C(C)C)C(=O)C1", "note": "(stereo not drawn)", "odorant receptor agonist call": "inactive"},
      {"smiles": "C=CC(=O)CCCCC", "odorant receptor agonist call": "inactive"},
      {"smiles": "C=CC(=C)CCC=C(C)C", "odorant receptor agonist call": "inactive"},
      {"smiles": "CCCC=O", "odorant receptor agonist call": "inactive"},
      {"smiles": "C=C1C2CCC(C2)C1(C)C", "note": "(stereo not drawn)", "odorant receptor agonist call": "inactive"},
      {"smiles": "C=CC(C)=CCC=C(C)CCC=C(C)C", "odorant receptor agonist call": "inactive"},
      {"smiles": "COc1nccnc1C", "odorant receptor agonist call": "inactive"},
      {"smiles": "CCCCCC(=Cc1ccccc1)C(OC)OC", "odorant receptor agonist call": "inactive"},
      {"smiles": "CCSCC", "odorant receptor agonist call": "inactive"},
      {"smiles": "C=C(C)C1CC=C(C)CC1", "note": "(stereo not drawn)", "odorant receptor agonist call": "inactive"},
      {"smiles": "Cc1ccc(OC(=O)C(C)C)cc1", "odorant receptor agonist call": "inactive"},
      {"smiles": "CC=CC(=O)C1=C(C)CCCC1(C)C", "odorant receptor agonist call": "inactive"},
      {"smiles": "CSSCc1ccco1", "odorant receptor agonist call": "inactive"},
      {"smiles": "O=C(O)C1CCC1", "odorant receptor agonist call": "inactive"},
      {"smiles": "CC(CC=O)CCCC(C)(C)O", "note": "(stereo not drawn)", "odorant receptor agonist call": "inactive"},
      {"smiles": "CCCCCCC(=O)OCCCC", "odorant receptor agonist call": "inactive"},
      {"smiles": "CCC=CCCC=CC=O", "odorant receptor agonist call": "inactive"},
      {"smiles": "OCC=Cc1ccccc1", "odorant receptor agonist call": "inactive"},
      {"smiles": "CCCCCOC(=O)CC", "odorant receptor agonist call": "inactive"},
      {"smiles": "Cc1c(C)c(C)c(C=O)c(C)c1C", "odorant receptor agonist call": "inactive"},
      {"smiles": "CC(=O)C1(C)CC2=C(CCCC2(C)C)CC1C", "note": "(stereo not drawn)", "odorant receptor agonist call": "inactive"},
      {"smiles": "CCCCCCCCCCCO", "odorant receptor agonist call": "inactive"},
      {"smiles": "Cc1ccccc1OC(=O)C(C)C", "odorant receptor agonist call": "inactive"},
      {"smiles": "CCCCCC(C=O)=Cc1ccccc1", "odorant receptor agonist call": "inactive"},
      {"smiles": "CC(C)=C1CCC(C)CC1=O", "note": "(stereo not drawn)", "odorant receptor agonist call": "inactive"},
      {"smiles": "CCc1occc(=O)c1O", "odorant receptor agonist call": "inactive"},
      {"smiles": "CCCCCOC(=O)CCC", "odorant receptor agonist call": "inactive"},
      {"smiles": "CCCCCCC=CC=O", "odorant receptor agonist call": "inactive"},
      {"smiles": "CC(=O)OCc1ccc2c(c1)OCO2", "odorant receptor agonist call": "inactive"},
      {"smiles": "CCCC(C)C(=O)OCC", "note": "(stereo not drawn)", "odorant receptor agonist call": "inactive"},
      {"smiles": "CC(C)CS", "odorant receptor agonist call": "inactive"}
    ]},
    {"biological_target": "T2, UniProt Q7TQU8", "T2 sequence (whole entry)": "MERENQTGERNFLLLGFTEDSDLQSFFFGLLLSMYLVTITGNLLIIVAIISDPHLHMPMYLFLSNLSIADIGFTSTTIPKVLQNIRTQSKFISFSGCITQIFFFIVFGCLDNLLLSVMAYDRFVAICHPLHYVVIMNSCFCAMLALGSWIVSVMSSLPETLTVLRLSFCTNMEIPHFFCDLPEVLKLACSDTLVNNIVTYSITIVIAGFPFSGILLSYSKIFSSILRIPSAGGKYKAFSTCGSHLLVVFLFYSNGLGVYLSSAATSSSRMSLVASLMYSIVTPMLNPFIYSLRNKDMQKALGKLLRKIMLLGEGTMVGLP", "conditions": "stereoisomer not certain", "method_in_brief": "as §1", "values": [
      {"smiles": "CC(C)=CCCC(C)=CCOC(=O)C(C)C", "odorant receptor agonist call": "inactive"},
      {"smiles": "OCCc1ccccc1", "odorant receptor agonist call": "inactive"},
      {"smiles": "CC(C)CCN", "odorant receptor agonist call": "inactive"},
      {"smiles": "CC1CCC(C(C)C)C(=O)C1", "note": "(stereo not drawn)", "odorant receptor agonist call": "inactive"},
      {"smiles": "C=CC(=O)CCCCC", "odorant receptor agonist call": "inactive"},
      {"smiles": "C=CC(=C)CCC=C(C)C", "odorant receptor agonist call": "inactive"},
      {"smiles": "CCCC=O", "odorant receptor agonist call": "inactive"},
      {"smiles": "C=C1C2CCC(C2)C1(C)C", "note": "(stereo not drawn)", "odorant receptor agonist call": "inactive"},
      {"smiles": "C=CC(C)=CCC=C(C)CCC=C(C)C", "odorant receptor agonist call": "inactive"},
      {"smiles": "COc1nccnc1C", "odorant receptor agonist call": "inactive"},
      {"smiles": "CCCCCC(=Cc1ccccc1)C(OC)OC", "odorant receptor agonist call": "inactive"},
      {"smiles": "CCSCC", "odorant receptor agonist call": "inactive"},
      {"smiles": "C=C(C)C1CC=C(C)CC1", "note": "(stereo not drawn)", "odorant receptor agonist call": "inactive"},
      {"smiles": "Cc1ccc(OC(=O)C(C)C)cc1", "odorant receptor agonist call": "inactive"},
      {"smiles": "CC=CC(=O)C1=C(C)CCCC1(C)C", "odorant receptor agonist call": "inactive"},
      {"smiles": "CSSCc1ccco1", "odorant receptor agonist call": "inactive"},
      {"smiles": "O=C(O)C1CCC1", "odorant receptor agonist call": "inactive"},
      {"smiles": "CC(CC=O)CCCC(C)(C)O", "note": "(stereo not drawn)", "odorant receptor agonist call": "inactive"},
      {"smiles": "CCCCCCC(=O)OCCCC", "odorant receptor agonist call": "inactive"},
      {"smiles": "CCC=CCCC=CC=O", "odorant receptor agonist call": "inactive"},
      {"smiles": "OCC=Cc1ccccc1", "odorant receptor agonist call": "inactive"},
      {"smiles": "CCCCCOC(=O)CC", "odorant receptor agonist call": "inactive"},
      {"smiles": "Cc1c(C)c(C)c(C=O)c(C)c1C", "odorant receptor agonist call": "inactive"},
      {"smiles": "CC(=O)C1(C)CC2=C(CCCC2(C)C)CC1C", "note": "(stereo not drawn)", "odorant receptor agonist call": "inactive"},
      {"smiles": "CCCCCCCCCCCO", "odorant receptor agonist call": "inactive"},
      {"smiles": "Cc1ccccc1OC(=O)C(C)C", "odorant receptor agonist call": "inactive"},
      {"smiles": "CCCCCC(C=O)=Cc1ccccc1", "odorant receptor agonist call": "inactive"},
      {"smiles": "CC(C)=C1CCC(C)CC1=O", "note": "(stereo not drawn)", "odorant receptor agonist call": "inactive"},
      {"smiles": "CCc1occc(=O)c1O", "odorant receptor agonist call": "inactive"},
      {"smiles": "CCCCCOC(=O)CCC", "odorant receptor agonist call": "inactive"},
      {"smiles": "CCCCCCC=CC=O", "odorant receptor agonist call": "inactive"},
      {"smiles": "CC(=O)OCc1ccc2c(c1)OCO2", "odorant receptor agonist call": "inactive"},
      {"smiles": "CCCC(C)C(=O)OCC", "note": "(stereo not drawn)", "odorant receptor agonist call": "inactive"},
      {"smiles": "CC(C)CS", "odorant receptor agonist call": "inactive"}
    ]}
  ]
}
